Assay results collected from several papers.
Each line is one published result; the experiments were not run side by side.
Target: Rho-associated protein kinase 2 (ROCK2, Homo sapiens, UniProt O75116)

With `CC1CCCN1c1nccc(-c2cnn3ncccc23)n1` (stereo not shown) the remaining binding was 100% (binding; 1 µM).
`Cn1cc(Cl)c2c(Oc3c(F)cc(Nc4cc(Cl)nc(N)n4)cc3F)ccnc21` has a remaining binding of 83% (cell-free assay, competition with immobilised ligand; 0.1 µM).
`COc1ncc2cc3ccccc3nc2c1C#N` has a remaining binding of 98% (cell-free assay, competition with immobilised ligand; 5 µM).
The remaining binding of `Cc1cc(-n2nc(Cc3cc(F)cc(C(F)(F)F)c3)nc2C)ccc1C(N)=O` is reported as 96% (cell-free assay, competition with immobilised ligand; 1 µM).
The remaining binding of `COc1cnc(Nc2cccc(S(N)(=O)=O)c2)nc1N1CCN(c2ccccc2)CC1` is reported as 90% (binding, competition with immobilised ligand; 1 µM).
For `CN(c1nccc(-c2cnn3ncccc23)n1)C1CC1`, the remaining binding was 100% (binding; 1 µM).
`COCCOc1nc(-c2ccc(Cl)nc2)nc2c1CN(C(=O)c1ncn3ccccc13)CC2` has a remaining binding of 76% (cell-free assay, competition with immobilised ligand; 0.1 µM).
For `O=C(c1ccc(Nc2ncc(Cl)c(-c3ccc(Cl)s3)n2)cc1)N1CCC(N2CCCC2)CC1`, the remaining binding was 4.3% (binding, competition with immobilised ligand; 1 µM).
With `O=C(Nc1c[nH]nc1C(=O)NC1CCNCC1)c1cc(F)cc(F)c1` the remaining binding was 88% (binding, competition with immobilised ligand; 1 µM).
`Cc1cnn2ncc(-c3ccnc(N(C)C)n3)c2c1` has a remaining binding of 95% (binding; 1 µM).
`O=C(c1ccc(Nc2nccc(-c3cc4ccccc4s3)n2)cc1)N1CCC(N2CCCC2)CC1` gave a remaining binding of 7.4% (binding, competition with immobilised ligand; 1 µM).
With `N#CC1(c2ccccn2)CCN(Cc2cc(C(=O)N3CCCC3)c(=O)n3ccccc23)CC1` the remaining binding was 72% (cell-free assay, competition with immobilised ligand; 1 µM).
For `COc1ccnn2ncc(-c3ccnc(N(C)C)n3)c12`, the remaining binding was 100% (binding; 1 µM).
`C[C@@H](c1ccc(-n2cnc3c(N)ncnc32)cc1)N1CCc2nn(C)c(Cc3ccccc3)c2C1=O` gave a remaining binding of 77% (binding, competition with immobilised ligand; 0.1 µM).
`C[C@@H]1CN(c2ccc3ncc(-c4ccc5[nH]nc(C6CC6)c5c4)n3n2)C[C@H](C)O1` has a remaining binding of 69% (binding, competition with immobilised ligand; 50 nM).
`c1cncc(-c2cccc(Nc3nccc(NC4CCCCC4)n3)c2)c1` has a remaining binding of 25% (binding, competition with immobilised ligand; 10 µM).
